# From ChEMBL document CHEMBL4689842, “EUbOPEN Chemogenomics Library wave 1” (2021)
# System: HEK-293T
# Assay: Multiplex assay against HEK293T;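 for Population Tubulin-Different-Phenotype (%): share of the cells with healthy nuclei that show this phenotype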
# Type: toxicity, cell-based
# Conditions: human
# Summary of the method: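 With compound added, live cells were imaged on a CQ1 microscope at 37°C and 5% CO2; staining with Hoechst33342, BioTracker Green Microtubule Cytoskeleton Dye, MitoTracker Red and Annexin V Alexa Fluor 680 had been done at seeding. The CellPathfinder machine-learning gating scheme split cells into Hoechst high-intensity objects or normal cells, normal cells into healthy, pyknosed or fragmented nuclei, and pyknosed cells into mitotic or apoptotic. The tubulin, mitochondrial-mass and membrane-permeability phenotypes are per cents of healthy-nucleus cells.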
# [1] = 12 h, 1 µM, compound concentration 1 uM, replicate 1
# [2] = 12 h, 1 µM, compound concentration 1 uM, replicate 2
# [3] = 12 h, 10 µM, compound concentration 10 uM, replicate 1
# [4] = 12 h, 10 µM, compound concentration 10 uM, replicate 2
# [5] = 24 h, 1 µM, compound concentration 1 uM, replicate 1
# [6] = 24 h, 1 µM, compound concentration 1 uM, replicate 2
# [7] = 24 h, 10 µM, compound concentration 10 uM, replicate 1
# [8] = 24 h, 10 µM, compound concentration 10 uM, replicate 2
# [9] = 48 h, 1 µM, compound concentration 1 uM, replicate 1
# [10] = 48 h, 1 µM, compound concentration 1 uM, replicate 2
# [11] = 48 h, 10 µM, compound concentration 10 uM, replicate 1
# [12] = 48 h, 10 µM, compound concentration 10 uM, replicate 2
smiles,measurement,setting,value
N#Cc1cccc(C(=O)Nc2cc(-c3ccccc3)nn2-c2ccccc2)c1,Population Apoptotic (%),[1],48%
same,Population Healthy Nuclei (%),[1],41%
same,Population Hoechst High Intensity Objects (%),[1],13%
same,Population Membrane Permeable-Phenotype (%),[1],2%
same,Population Mitochondria Different-Phenotype (%),[1],85%
same,Population Mitotic Cells (%),[1],51%
same,Population Normal (%),[1],86%
same,Population Pyknosed Nuclei (%),[1],49%
same,Population Tubulin-Different-Phenotype (%),[1],64%
same,Total Cell Count,[1],315
same,Population Apoptotic (%),[2],16%
same,Population Fragmented Nuclei (%),[2],8%
same,Population Healthy Nuclei (%),[2],42%
same,Population Hoechst High Intensity Objects (%),[2],6%
same,Population Membrane Permeable-Phenotype (%),[2],18%
same,Population Mitochondria Different-Phenotype (%),[2],23%
same,Population Mitotic Cells (%),[2],83%
same,Population Normal (%),[2],93%
same,Population Pyknosed Nuclei (%),[2],48%
same,Population Tubulin-Different-Phenotype (%),[2],45%
same,Total Cell Count,[2],182
same,Population Apoptotic (%),[3],73%
same,Population Fragmented Nuclei (%),[3],8%
same,Population Healthy Nuclei (%),[3],33%
same,Population Hoechst High Intensity Objects (%),[3],14%
same,Population Membrane Permeable-Phenotype (%),[3],5%
same,Population Mitochondria Different-Phenotype (%),[3],97%
same,Population Mitotic Cells (%),[3],26%
same,Population Normal (%),[3],86%
same,Population Pyknosed Nuclei (%),[3],57%
same,Total Cell Count,[3],300
same,Population Apoptotic (%),[4],45%
same,Population Fragmented Nuclei (%),[4],5%
same,Population Healthy Nuclei (%),[4],25%
same,Population Hoechst High Intensity Objects (%),[4],5%
same,Population Membrane Permeable-Phenotype (%),[4],14%
same,Population Mitochondria Different-Phenotype (%),[4],73%
same,Population Mitotic Cells (%),[4],54%
same,Population Normal (%),[4],94%
same,Population Pyknosed Nuclei (%),[4],68%
same,Population Tubulin-Different-Phenotype (%),[4],100%
same,Total Cell Count,[4],174
same,Population Apoptotic (%),[5],45%
same,Population Fragmented Nuclei (%),[5],9%
same,Population Healthy Nuclei (%),[5],37%
same,Population Hoechst High Intensity Objects (%),[5],12%
same,Population Membrane Permeable-Phenotype (%),[5],4%
same,Population Mitochondria Different-Phenotype (%),[5],61%
same,Population Mitotic Cells (%),[5],54%
same,Population Normal (%),[5],87%
same,Population Pyknosed Nuclei (%),[5],53%
same,Population Tubulin-Different-Phenotype (%),[5],51%
same,Total Cell Count,[5],328
same,Population Apoptotic (%),[6],12%
same,Population Fragmented Nuclei (%),[6],6%
same,Population Healthy Nuclei (%),[6],53%
same,Population Hoechst High Intensity Objects (%),[6],4%
same,Population Membrane Permeable-Phenotype (%),[6],14%
same,Population Mitochondria Different-Phenotype (%),[6],21%
same,Population Mitotic Cells (%),[6],88%
same,Population Normal (%),[6],95%
same,Population Pyknosed Nuclei (%),[6],39%
same,Population Tubulin-Different-Phenotype (%),[6],45%
same,Total Cell Count,[6],200
same,Population Apoptotic (%),[7],65%
same,Population Fragmented Nuclei (%),[7],7%
same,Population Healthy Nuclei (%),[7],27%
same,Population Hoechst High Intensity Objects (%),[7],15%
same,Population Membrane Permeable-Phenotype (%),[7],4%
same,Population Mitochondria Different-Phenotype (%),[7],97%
same,Population Mitotic Cells (%),[7],34%
same,Population Normal (%),[7],84%
same,Population Pyknosed Nuclei (%),[7],65%
same,Population Tubulin-Different-Phenotype (%),[7],95%
same,Total Cell Count,[7],309
same,Population Apoptotic (%),[8],67%
same,Population Fragmented Nuclei (%),[8],5%
same,Population Healthy Nuclei (%),[8],31%
same,Population Hoechst High Intensity Objects (%),[8],4%
same,Population Membrane Permeable-Phenotype (%),[8],8%
same,Population Mitochondria Different-Phenotype (%),[8],84%
same,Population Mitotic Cells (%),[8],33%
same,Population Normal (%),[8],95%
same,Population Pyknosed Nuclei (%),[8],62%
same,Population Tubulin-Different-Phenotype (%),[8],100%
same,Total Cell Count,[8],167
same,Population Apoptotic (%),[9],46%
same,Population Fragmented Nuclei (%),[9],11%
same,Population Healthy Nuclei (%),[9],49%
same,Population Hoechst High Intensity Objects (%),[9],15%
same,Population Membrane Permeable-Phenotype (%),[9],4%
same,Population Mitochondria Different-Phenotype (%),[9],29%
same,Population Mitotic Cells (%),[9],53%
same,Population Normal (%),[9],84%
same,Population Pyknosed Nuclei (%),[9],38%
same,Population Tubulin-Different-Phenotype (%),[9],44%
same,Total Cell Count,[9],415
same,Population Apoptotic (%),[10],19%
same,Population Fragmented Nuclei (%),[10],6%
same,Population Healthy Nuclei (%),[10],77%
same,Population Hoechst High Intensity Objects (%),[10],4%
same,Population Membrane Permeable-Phenotype (%),[10],15%
same,Population Mitochondria Different-Phenotype (%),[10],4%
same,Population Mitotic Cells (%),[10],80%
same,Population Normal (%),[10],95%
same,Population Pyknosed Nuclei (%),[10],16%
same,Population Tubulin-Different-Phenotype (%),[10],42%
same,Total Cell Count,[10],356
same,Population Apoptotic (%),[11],53%
same,Population Fragmented Nuclei (%),[11],14%
same,Population Healthy Nuclei (%),[11],23%
same,Population Hoechst High Intensity Objects (%),[11],11%
same,Population Membrane Permeable-Phenotype (%),[11],5%
same,Population Mitochondria Different-Phenotype (%),[11],78%
same,Population Mitotic Cells (%),[11],46%
same,Population Normal (%),[11],88%
same,Population Pyknosed Nuclei (%),[11],62%
same,Population Tubulin-Different-Phenotype (%),[11],100%
same,Total Cell Count,[11],332
same,Population Apoptotic (%),[12],63%
same,Population Fragmented Nuclei (%),[12],6%
same,Population Healthy Nuclei (%),[12],42%
same,Population Hoechst High Intensity Objects (%),[12],7%
same,Population Membrane Permeable-Phenotype (%),[12],17%
same,Population Mitochondria Different-Phenotype (%),[12],65%
same,Population Mitotic Cells (%),[12],36%
same,Population Normal (%),[12],92%
same,Population Pyknosed Nuclei (%),[12],50%
same,Population Tubulin-Different-Phenotype (%),[12],98%
same,Total Cell Count,[12],204
